≈ marks a conversion by molar mass, not a printed value. Calls of active or inactive are those of the source. The calls are words filed in the database; no cut-off is given here.
How the values were obtained:
[1] = test system: Mycobacterium tuberculosis; experiment: Antitubercular activity against log phase culture of Mycobacterium tuberculosis H37Rv ATCC 27294 by agar dilution method; format: functional
Method in brief: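 H37Rv (ATCC27294) was tested by agar dilution, with the compound serially diluted from 50 to 0.78 in duplicate. MIC was taken as the lowest concentration giving complete growth inhibition.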

[2] = Cytotoxicity against HEK293T cells assessed as cellular growth at 100 uM by MTT assay; format: cell-based, HEK-293T; settings: human, read-out: Activity
Method in brief: (§1)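 HEK293T cells were exposed to compound at 25 and 100 and read out by MTT assay.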

[3] = Cytotoxicity against HEK293T cells assessed as cellular growth at 25 uM by MTT assay; format: cell-based, HEK-293T; settings: human, read-out: Activity; method in brief: as §1
[4] = test system: Mycobacterium tuberculosis; experiment: Ratio of nitazoxanide MIC to compound MIC for log phase culture of Mycobacterium tuberculosis H37Rv ATCC 27294; format: functional
[5] = test system: Mycobacterium tuberculosis; experiment: Antitubercular activity against non-culturable Mycobacterium tuberculosis assessed as reduction in dormant cell viability at 10 ug/mL measured for 7 days by MPN assay; format: functional, organism-based
Method in brief: (§2)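 Bacilli were grown in potassium-deficient Sauton's medium with ADC and 0.05% Tween-80 at 37 °C and 200 rpm. Dormancy was confirmed by failure to form colonies on agar-solidified Sauton's. Non-culturable cells were washed and exposed to compound for 7 days, then resuscitated in liquid Sauton's alongside untreated cells. Recovered cell concentration was estimated by Most Probable Number assay with statistical treatment.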

[6] = test system: Mycobacterium tuberculosis; experiment: Antitubercular activity against non-culturable Mycobacterium tuberculosis assessed as log reduction in dormant cell viability at 10 ug/mL measured for 7 days by MPN assay relative to control; format: functional; method in brief: as §2
[7] = Therapeutic index, ratio of cytotoxicity against HEK293T cells to MIC for log phase culture of Mycobacterium tuberculosis H37Rv ATCC 27294; format: cell-based, HEK-293T; settings: human, read-out: TI

**Q.** With `COOc1ccc(-c2ccc(C(=O)Nc3ncc([N+](=O)[O-])s3)o2)cc1` as the compound, how does the MIC [1] read?
**A.** The MIC was 72.4 µM (≈ 26.2 µg/mL).

**Q.** What about the viability at 100 µM [2] of the same compound?
**A.** The viability at 100 µM was 95.7%.

**Q.** And the viability at 25 µM [3]?
**A.** Its viability at 25 µM is 100%.

**Q.** Which results are given for `O=C(Nc1ncc([N+](=O)[O-])s1)c1cc(Cl)cc(Cl)c1O`?
**A.** MIC [1]: 74.8 µM (≈ 25 µg/mL); viability at 100 µM [2]: 23.5%; viability at 25 µM [3]: 100%

**Q.** With `CC(=O)Oc1ccc(Cl)cc1C(=O)Nc1ncc([N+](=O)[O-])s1` as the compound, how does the Ratio [4] read?
**A.** Its Ratio is 8.9.

**Q.** What about the MIC [1] of the same compound?
**A.** The MIC was 18.3 µM (≈ 6.25 µg/mL).

**Q.** What about the viability at 100 µM [2] of the same compound?
**A.** The viability at 100 µM was 31.1%.

**Q.** And the viability at 25 µM [3]?
**A.** Its viability at 25 µM is 59.5%.

**Q.** For `O=C(Nc1ncc([N+](=O)[O-])s1)c1ccco1`, which MIC [1] is on record?
**A.** The MIC was 206 µM (≈ 49.2 µg/mL).

**Q.** With `O=C(Nc1ncc([N+](=O)[O-])s1)c1ccc(-c2ccc([N+](=O)[O-])cc2)o1` as the compound, how does the MIC [1] read?
**A.** The MIC was 17.3 µM (≈ 6.25 µg/mL).

**Q.** And the viability at 100 µM [2]?
**A.** Its viability at 100 µM is 79.2%.

**Q.** What about the viability at 25 µM [3] of the same compound?
**A.** The viability at 25 µM was 88.4%.

**Q.** What does the source list for `O=C(Nc1ncc([N+](=O)[O-])s1)c1cccs1` [TENONITROZOLE]?
**A.** MIC [1]: 24.5 µM (≈ 6.25 µg/mL); viability at 100 µM [2]: 93.4%; viability at 25 µM [3]: 100%

**Q.** What does the source list for `O=C(Nc1ncc([N+](=O)[O-])s1)c1ccc([N+](=O)[O-])s1`?
**A.** MIC [1]: 20.8 µM (≈ 6.25 µg/mL); viability at 100 µM [2]: 35.9%; viability at 25 µM [3]: 100%

**Q.** For `O=C(Oc1ccc(Cl)cc1C(=O)Nc1ncc([N+](=O)[O-])s1)c1ccccc1`, which MIC [1] is on record?
**A.** The MIC was 15.5 µM (≈ 6.25 µg/mL).

**Q.** And the viability at 100 µM [2]?
**A.** The viability at 100 µM was 23.7%.

**Q.** And the viability at 25 µM [3]?
**A.** The viability at 25 µM was 72.2%.

**Q.** For `Cc1ccc(-c2ccc(C(=O)Nc3ncc([N+](=O)[O-])s3)o2)cc1`, which MIC [1] is on record?
**A.** The MIC was 19 µM (≈ 6.25 µg/mL).

**Q.** And the viability at 100 µM [2]?
**A.** The viability at 100 µM was 91.5%.

**Q.** And the viability at 25 µM [3]?
**A.** The viability at 25 µM was 94.1%.

**Q.** Which Ratio [4] does the source give for `CC(=O)Oc1cc(Cl)ccc1C(=O)Nc1ncc([N+](=O)[O-])s1` here?
**A.** Its Ratio is 4.4.

**Q.** What about the MIC [1] of the same compound?
**A.** The MIC was 36.6 µM (≈ 12.5 µg/mL).

**Q.** What about the viability at 100 µM [2] of the same compound?
**A.** Its viability at 100 µM is 83.5%.

**Q.** And the viability at 25 µM [3]?
**A.** The viability at 25 µM was 100%.

**Q.** For `O=C(Oc1c(C(=O)Nc2ncc([N+](=O)[O-])s2)cc([N+](=O)[O-])cc1[N+](=O)[O-])c1ccccc1`, which MIC [1] is on record?
**A.** Its MIC is over 109 µM.

**Q.** Which MIC [1] does the source give for `CC(C)c1cc(C(=O)Nc2ncc([N+](=O)[O-])s2)c(O)c(C(C)C)c1` here?
**A.** The MIC was 17.9 µM (≈ 6.25 µg/mL).

**Q.** What about the viability at 100 µM [2] of the same compound?
**A.** Its viability at 100 µM is 7.1%.

**Q.** And the viability at 25 µM [3]?
**A.** The viability at 25 µM was 29.4%.

**Q.** Which MIC [1] does the source give for `O=C(Nc1ncc([N+](=O)[O-])s1)c1ccc(-c2ccc(Cl)cc2)o1` here?
**A.** Its MIC is 17.9 µM (≈ 6.25 µg/mL).

**Q.** And the viability at 100 µM [2]?
**A.** Its viability at 100 µM is 74.1%.

**Q.** And the viability at 25 µM [3]?
**A.** The viability at 25 µM was 75%.

**Q.** Which Ratio [4] does the source give for `CC(=O)Oc1c(C(=O)Nc2ncc([N+](=O)[O-])s2)cc(C(C)C)cc1C(C)C` here?
**A.** Its Ratio is 2.54.

**Q.** And the MIC [1]?
**A.** The MIC was 63.9 µM (≈ 25 µg/mL).

**Q.** And the viability at 100 µM [2]?
**A.** Its viability at 100 µM is 20.6%.

**Q.** What about the viability at 25 µM [3] of the same compound?
**A.** Its viability at 25 µM is 45.9%.

**Q.** With `O=C(Oc1cc(Cl)ccc1C(=O)Nc1ncc([N+](=O)[O-])s1)c1ccccc1` as the compound, how does the MIC [1] read?
**A.** Its MIC is over 124 µM.

**Q.** What does the source list for `O=C(Oc1c(Cl)cc(Cl)cc1C(=O)Nc1ncc([N+](=O)[O-])s1)c1ccccc1`?
**A.** MIC [1]: 28.5 µM (≈ 12.5 µg/mL); viability at 100 µM [2]: 61.6%; viability at 25 µM [3]: 100%

**Q.** Which Activity [5] does the source give for `NNC(=O)c1ccncc1` [ISONIAZID] here?
**A.** The Activity was “Active”.

**Q.** And the MIC [1]?
**A.** The MIC was 0.72 µM (≈ 0.0987 µg/mL).

**Q.** For `CO[C@H]1/C=C/O[C@@]2(C)Oc3c(C)c(O)c4c(O)c(c(/C=N/N5CCN(C)CC5)c(O)c4c3C2=O)NC(=O)/C(C)=C\C=C\[C@H](C)[C@H](O)[C@@H](C)[C@@H](O)[C@@H](C)[C@H](OC(C)=O)[C@@H]1C` [RIFAMPIN], which Activity [5] is on record?
**A.** Its Activity is “Active”.

**Q.** And the MIC [1]?
**A.** Its MIC is 0.48 µM (≈ 0.395 µg/mL).

**Q.** What does the source list for `O=C(Nc1ncc([N+](=O)[O-])s1)c1ccc(-c2ccc(Br)cc2)o1`?
**A.** MIC [1]: 31.7 µM (≈ 12.5 µg/mL); viability at 100 µM [2]: 70.3%; viability at 25 µM [3]: 89.1%

**Q.** For `COc1ccc(OC(C)=O)c(C(=O)Nc2ncc([N+](=O)[O-])s2)c1`, which Ratio [4] is on record?
**A.** Its Ratio is 2.19.

**Q.** And the MIC [1]?
**A.** Its MIC is 74.1 µM (≈ 25 µg/mL).

**Q.** And the viability at 100 µM [2]?
**A.** The viability at 100 µM was 94.1%.

**Q.** And the viability at 25 µM [3]?
**A.** Its viability at 25 µM is 100%.

**Q.** With `COc1ccc(OC(=O)c2ccccc2)c(C(=O)Nc2ncc([N+](=O)[O-])s2)c1` as the compound, how does the MIC [1] read?
**A.** Its MIC is 15.6 µM (≈ 6.25 µg/mL).

**Q.** And the viability at 100 µM [2]?
**A.** Its viability at 100 µM is 67.6%.

**Q.** What about the viability at 25 µM [3] of the same compound?
**A.** The viability at 25 µM was 100%.

**Q.** For `COc1ccc(O)c(C(=O)Nc2ncc([N+](=O)[O-])s2)c1`, which MIC [1] is on record?
**A.** Its MIC is 84.7 µM (≈ 25 µg/mL).

**Q.** What about the viability at 100 µM [2] of the same compound?
**A.** Its viability at 100 µM is 100%.

**Q.** What about the viability at 25 µM [3] of the same compound?
**A.** Its viability at 25 µM is 100%.

**Q.** Which Ratio [4] does the source give for `CC(=O)Oc1c(Cl)cc(Cl)cc1C(=O)Nc1ncc([N+](=O)[O-])s1` here?
**A.** The Ratio was 2.44.

**Q.** What about the MIC [1] of the same compound?
**A.** Its MIC is 66.5 µM (≈ 25 µg/mL).

**Q.** And the viability at 100 µM [2]?
**A.** The viability at 100 µM was 95.1%.

**Q.** And the viability at 25 µM [3]?
**A.** The viability at 25 µM was 100%.

**Q.** Which Ratio [4] does the source give for `O=C(Nc1ncc([N+](=O)[O-])s1)c1ccc([N+](=O)[O-])o1` here?
**A.** The Ratio was 29.

**Q.** What about the MIC [1] of the same compound?
**A.** Its MIC is 5.48 µM (≈ 1.56 µg/mL).

**Q.** And the viability at 100 µM [2]?
**A.** The viability at 100 µM was 67.3%.

**Q.** What about the FC [6] of the same compound?
**A.** The FC was 1.

**Q.** And the viability at 25 µM [3]?
**A.** The viability at 25 µM was 87.4%.

**Q.** What about the selectivity ratio [7] of the same compound?
**A.** The selectivity ratio was over 20.

**Q.** With `O=C(Nc1ncc([N+](=O)[O-])s1)c1ccc(Cl)cc1O` as the compound, how does the MIC [1] read?
**A.** The MIC was over 167 µM.

**Q.** With `CC(C)c1cc(C(=O)Nc2ncc([N+](=O)[O-])s2)c(OC(=O)c2ccccc2)c(C(C)C)c1` as the compound, how does the MIC [1] read?
**A.** Its MIC is over 110 µM.

**Q.** For `CC(=O)Oc1ccccc1C(=O)Nc1ncc([N+](=O)[O-])s1` [NITAZOXANIDE], which MIC [1] is on record?
**A.** The MIC was 163 µM (≈ 50 µg/mL).

**Q.** For `O=C(Nc1ncc([N+](=O)[O-])s1)c1cc(Cl)ccc1O`, which MIC [1] is on record?
**A.** Its MIC is 20.9 µM (≈ 6.25 µg/mL).

**Q.** And the viability at 100 µM [2]?
**A.** The viability at 100 µM was 63%.

**Q.** And the viability at 25 µM [3]?
**A.** Its viability at 25 µM is 100%.

**Q.** With `O=C(Nc1nc2ccc([N+](=O)[O-])cc2s1)c1ccc([N+](=O)[O-])o1` as the compound, how does the MIC [1] read?
**A.** Its MIC is 150 µM (≈ 50 µg/mL).

**Q.** What about the viability at 100 µM [2] of the same compound?
**A.** Its viability at 100 µM is 43.3%.

**Q.** And the FC [6]?
**A.** Its FC is 1.

**Q.** What about the viability at 25 µM [3] of the same compound?
**A.** The viability at 25 µM was 100%.
